Measured values taken from ChEMBL document CHEMBL2384953, “Design and synthesis of L- and D-phenylalanine derived rhodanines with novel C5-arylidenes as inhibitors of HCV NS5B polymerase” (Bioorg Med Chem, 2013).

Assays:
Hepatitis C virus [1] = assay: Inhibition of HCV genotype 1b recombinant NS5B Cdelta21 polymerase assessed as inhibition of radioactive UMP incorporation into nascent RNA using […] template-primer after 1hr by liquid scintillation counting analysis; design: species or system Hepatitis C virus subtype 1b
How it was run: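 Recombinant HCV NS5BCΔ21 (genotype 1b), homopolymeric poly rA/U12 template-primer. Read-out is radioactive UMP incorporated into nascent RNA. Dose-response at 8-10 compound concentrations, in duplicate, two independent experiments. IC50 interpolated from nonlinear regression fits; mean ± SD.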

Hepatitis C virus [2] = assay: Antiviral activity against hepatitis C virus infected in human hepatoma cells assessed as inhibition of HCV replication at 100 uM; format: functional, Hepacivirus hominis
[3] = Cytotoxicity against human hepatoma cells; format: cell-based
Hepacivirus hominis [4] = assay: Selectivity ratio of IC50 for HCV NS5B polymerase M423T mutant to IC50 for wild type HCV NS5B polymerase
How it was run: (§1)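 Recombinant HCV NS5BCΔ21 (genotype 1b), wild type and the P495L, M423T and M414T mutants, each assayed for incorporation of radioactive UMP into nascent RNA on homopolymeric poly rA/U12 template-primer. IC50s came from nonlinear regression of dose-response curves (8-10 compound concentrations, duplicate, at least two independent experiments, mean ± SD). The ratio is mutant IC50 over wild-type IC50.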

Hepacivirus hominis [5] = assay: Selectivity ratio of IC50 for HCV NS5B polymerase P495L mutant to IC50 for wild type HCV NS5B polymerase; how it was run: as §1
Hepacivirus hominis [6] = assay: Selectivity ratio of IC50 for HCV NS5B polymerase M414T mutant to IC50 for wild type HCV NS5B polymerase; how it was run: as §1
[7] = target: RNA-directed RNA polymerase (Hepacivirus hominis, UniProt O39930, M414T); assay: Inhibition of HCV NS5B polymerase M414T mutant assessed as inhibition of radioactive UMP incorporation into nascent RNA using […] template-primer after 1hr by liquid scintillation counting analysis
Sequence of RNA-directed RNA polymerase (Hepacivirus hominis, UniProt O39930, M414T) (O39930 entry or part of it M414T): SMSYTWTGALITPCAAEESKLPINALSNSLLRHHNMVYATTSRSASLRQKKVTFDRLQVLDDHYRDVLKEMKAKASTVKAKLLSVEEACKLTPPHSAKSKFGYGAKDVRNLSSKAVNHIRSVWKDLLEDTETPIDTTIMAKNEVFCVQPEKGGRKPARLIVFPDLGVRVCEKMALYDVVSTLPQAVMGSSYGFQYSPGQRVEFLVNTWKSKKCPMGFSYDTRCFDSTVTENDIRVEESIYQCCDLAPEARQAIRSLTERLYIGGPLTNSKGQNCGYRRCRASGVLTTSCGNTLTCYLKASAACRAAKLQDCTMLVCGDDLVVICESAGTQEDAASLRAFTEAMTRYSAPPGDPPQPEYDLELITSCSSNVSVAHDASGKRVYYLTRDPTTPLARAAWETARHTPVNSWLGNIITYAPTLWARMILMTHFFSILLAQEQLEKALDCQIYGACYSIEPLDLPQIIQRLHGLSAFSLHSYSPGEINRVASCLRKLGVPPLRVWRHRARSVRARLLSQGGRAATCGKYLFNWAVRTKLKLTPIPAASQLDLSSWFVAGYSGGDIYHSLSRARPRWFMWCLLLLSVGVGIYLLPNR
How it was run: (§2)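 Mutant counterscreen with recombinant NS5BCΔ21 mutants: P495L (probe for TP-I site), M423T (TP-II), M414T (PP-I). Radioactive UMP incorporation into nascent RNA on poly rA/U12 template-primer, run as for wild-type. IC50 from dose-response curves by nonlinear regression; mean ± SD of at least two independent experiments in duplicate.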

[8] = target: RNA-directed RNA polymerase (Hepacivirus hominis, UniProt O39930, M423T); assay: Inhibition of HCV NS5B polymerase M423T mutant assessed as inhibition of radioactive UMP incorporation into nascent RNA using […] template-primer after 1hr by liquid scintillation counting analysis; how it was run: as §2
Sequence of RNA-directed RNA polymerase (Hepacivirus hominis, UniProt O39930, M423T) (O39930 entry or part of it M423T): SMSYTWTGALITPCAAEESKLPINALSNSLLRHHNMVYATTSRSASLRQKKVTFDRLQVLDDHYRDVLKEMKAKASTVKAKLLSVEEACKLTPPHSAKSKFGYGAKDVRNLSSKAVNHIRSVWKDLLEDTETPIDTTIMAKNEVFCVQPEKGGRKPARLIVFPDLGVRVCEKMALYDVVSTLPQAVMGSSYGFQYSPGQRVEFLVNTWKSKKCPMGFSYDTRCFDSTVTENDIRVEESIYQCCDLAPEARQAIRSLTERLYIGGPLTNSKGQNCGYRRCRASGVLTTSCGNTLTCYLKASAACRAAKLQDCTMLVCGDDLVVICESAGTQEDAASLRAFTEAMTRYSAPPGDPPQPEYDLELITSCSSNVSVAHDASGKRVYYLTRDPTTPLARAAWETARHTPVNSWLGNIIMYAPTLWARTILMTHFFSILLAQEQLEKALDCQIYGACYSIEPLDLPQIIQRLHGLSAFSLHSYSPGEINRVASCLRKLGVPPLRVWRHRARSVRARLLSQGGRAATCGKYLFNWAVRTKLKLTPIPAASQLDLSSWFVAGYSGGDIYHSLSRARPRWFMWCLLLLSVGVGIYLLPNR

[9] = target: RNA-directed RNA polymerase (Hepacivirus hominis, UniProt O39930, P495L); assay: Inhibition of HCV NS5B polymerase P495L mutant assessed as inhibition of radioactive UMP incorporation into nascent RNA using […] template-primer after 1hr by liquid scintillation counting analysis; how it was run: as §2
Sequence of RNA-directed RNA polymerase (Hepacivirus hominis, UniProt O39930, P495L) (O39930 entry or part of it P495L): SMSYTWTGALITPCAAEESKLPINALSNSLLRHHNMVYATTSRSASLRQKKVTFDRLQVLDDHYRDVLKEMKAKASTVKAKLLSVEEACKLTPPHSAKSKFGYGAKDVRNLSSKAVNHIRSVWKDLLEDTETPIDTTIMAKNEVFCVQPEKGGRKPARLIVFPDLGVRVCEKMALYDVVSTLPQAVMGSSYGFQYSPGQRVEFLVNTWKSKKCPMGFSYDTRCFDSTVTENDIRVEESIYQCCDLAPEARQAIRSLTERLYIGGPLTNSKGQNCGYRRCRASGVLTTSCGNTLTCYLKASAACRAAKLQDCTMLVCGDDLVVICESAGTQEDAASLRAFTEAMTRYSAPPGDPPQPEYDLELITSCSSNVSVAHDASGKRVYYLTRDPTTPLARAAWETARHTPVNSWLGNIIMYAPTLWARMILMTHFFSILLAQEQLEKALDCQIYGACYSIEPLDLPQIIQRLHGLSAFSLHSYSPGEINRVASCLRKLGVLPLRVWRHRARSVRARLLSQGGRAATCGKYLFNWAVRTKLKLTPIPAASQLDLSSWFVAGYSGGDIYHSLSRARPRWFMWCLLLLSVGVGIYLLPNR

Structure (SMILES)	IC50 (Hepatitis C virus [1])	other results
O=C(O)[C@H](Cc1ccccc1)N1C(=O)/C(=C/c2cccc(Br)c2)SC1=S	7.4 µM	
O=C(O)[C@@H](Cc1ccccc1)N1C(=O)/C(=C/c2cccc(Oc3ccc(Cl)c(Cl)c3)c2)SC1=S	5.4 µM	
O=C(O)[C@H](Cc1ccccc1)N1C(=O)/C(=C/c2ccc(F)c(F)c2)SC1=S	16.3 µM	
O=C(O)[C@H](Cc1ccccc1)N1C(=O)/C(=C/c2cccc(Oc3cccc(F)c3)c2)SC1=S	8.2 µM	
O=C(O)[C@H](Cc1ccccc1)N1C(=O)/C(=C/c2cccc(Cc3ccccc3)c2)SC1=S	4.8 µM	inhibition at 100 µM (Hepatitis C virus [2]): 30%; Activity [3]: Non-toxic
O=C(O)[C@H](Cc1ccccc1)N1C(=O)/C(=C/c2cccc(Oc3ccc(Cl)cc3)c2)SC1=S	3.4 µM	Ratio IC50 (Hepacivirus hominis [4]): < 1.5; Ratio IC50 (Hepacivirus hominis [5]): < 1.5; Ratio IC50 (Hepacivirus hominis [6]): 16; IC50 [7]: 55.7 µM; IC50 [8]: 4.2 µM; IC50 [9]: 3.6 µM
O=C(O)[C@H](Cc1ccccc1)N1C(=O)/C(=C/c2cccc(Cl)c2)SC1=S	26.6 µM	
O=C(O)[C@@H](Cc1ccccc1)N1C(=O)/C(=C/c2cccc(Oc3ccccc3)c2)SC1=S	19.3 µM	
O=C(O)[C@H](Cc1ccccc1)N1C(=O)/C(=C/c2cccc(Oc3ccc(Cl)c(Cl)c3)c2)SC1=S	2.6 µM	Ratio IC50 (Hepacivirus hominis [4]): < 1.5; Ratio IC50 (Hepacivirus hominis [5]): < 1.5; Ratio IC50 (Hepacivirus hominis [6]): 16; IC50 [7]: 47.8 µM; IC50 [8]: 3 µM; IC50 [9]: 2.8 µM
O=C(O)[C@H](Cc1ccccc1)N1C(=O)/C(=C/c2ccc(Cl)c(Cl)c2)SC1=S	19.4 µM	
O=C(c1ccccc1)c1cccc(/C=C2\SC(=S)N([C@@H](Cc3ccccc3)C(=O)O)C2=O)c1	11.1 µM	
O=C(O)[C@@H](Cc1ccccc1)N1C(=O)/C(=C/c2cccc(Oc3cccc(Cl)c3)c2)SC1=S	4.1 µM	
O=C(O)[C@H](Cc1ccccc1)N1C(=O)/C(=C/c2cccc(OCc3ccccc3)c2)SC1=S	21.8 µM	
O=C(O)[C@H](Cc1ccccc1)N1C(=O)/C(=C/c2ccc(Br)cc2)SC1=S	11.7 µM	
O=C(O)[C@H](Cc1ccccc1)N1C(=O)/C(=C/c2cccc(-c3ccccc3)c2)SC1=S	16.6 µM	
O=C(O)[C@H](Cc1ccccc1)N1C(=O)/C(=C/c2ccc(Cl)cc2)SC1=S	22.3 µM	
O=C(O)[C@@H](Cc1ccccc1)N1C(=O)/C(=C/c2cccc(Oc3ccc(F)cc3)c2)SC1=S	10.3 µM	
O=C(O)[C@@H](Cc1ccccc1)N1C(=O)/C(=C/c2cccc(Oc3ccc(Cl)cc3)c2)SC1=S	5.1 µM	
O=C(O)[C@H](Cc1ccccc1)N1C(=O)/C(=C/c2cccc(Oc3ccc(F)cc3)c2)SC1=S	12.5 µM	
N#Cc1cccc(/C=C2\SC(=S)N([C@@H](Cc3ccccc3)C(=O)O)C2=O)c1	30.7 µM	
O=C(O)[C@H](Cc1ccccc1)N1C(=O)/C(=C/c2ccc(Oc3ccccc3)cc2)SC1=S	50.7 µM	
O=C(O)[C@H](Cc1ccccc1)N1C(=O)/C(=C/c2ccccc2Oc2ccccc2)SC1=S	13.3 µM	
O=C(O)[C@H](Cc1ccccc1)N1C(=O)/C(=C/c2cccc(Oc3cccc(Cl)c3)c2)SC1=S	4.1 µM	
COc1ccc(Oc2cccc(/C=C3\SC(=S)N([C@@H](Cc4ccccc4)C(=O)O)C3=O)c2)cc1	8.3 µM	
O=C(O)[C@H](Cc1ccccc1)N1C(=O)/C(=C/c2cccc(Oc3ccccc3)c2)SC1=S	6.7 µM	
O=C(O)[C@H](Cc1ccccc1)N1C(=O)/C(=C/c2cccc(OC/C=C\c3ccccc3)c2)SC1=S	6.4 µM	
O=C(O)[C@H](Cc1ccccc1)N1C(=O)/C(=C/c2ccc(F)cc2)SC1=S	27.7 µM	
O=C(O)[C@H](Cc1ccccc1)N1C(=O)/C(=C/c2cc(F)cc(F)c2)SC1=S	26 µM	
